This is a sample that favours compounds with a hit; in the whole collection about 4% have one here.
XBP1 UPR activ: activators of adaptive XBP1 UPR arm, primary screen, cell-based, CHO-XBP1 luciferase reporter, luminescence, uHTS. IRE1-XBP1 UPR activation; percent of tunicamycin response, DMSO as zero. AID 463104, 2010. activation, % at 20 µM. 0.33% of 330,000 active;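 active = versus positive control, 20 µM dose yields 30% or more activation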;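 also: 100% = tunicamycin at 10 µg/mL and 0% = DMSO only wells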
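Assay system: CHO-XBP1 luciferase reporter cells; Schedule: 6 h treatment, 37 °C; Detection: glow luminescence from Steady-Glo reagent; Benchmarks: high control tunicamycin 10 µg/mL final, low control DMSO vehicle only.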
CHOP UPR activ: activators of apoptotic CHOP UPR arm, primary screen, cell-based, CHO-CHOP luciferase reporter, luminescence, uHTS; activation, % at 10 µM; 0.34% of 330,000 active; UPR activation; percent of tunicamycin response over DMSO baseline;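 active = at 10 µM dose, activation of 40% or more, normalized to positive control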;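 also: 100% = tunicamycin at 10 µg/mL and 0% = DMSO alone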
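System: CHO-CHOP luciferase reporter cell line | Buffer or medium: F12 medium containing 10% fetal bovine serum | Doses: One dose, 10 µM in 0.5% DMSO | Times: 6 h compound exposure at 37 °C after overnight seeding | Signal: Luciferase luminescence | Read-out: % activation vs tunicamycin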
Mdm2 MdmX PPI: inhibitors of human Mdm2-MdmX association, primary screen, cell-based, luminescence, split luciferase, SaOS-2, uHTS; inhibition, % at 8 µM; 3% of 330,000 active; AID 485346, 2010; Protein Mdm4 (Homo sapiens) + E3 ubiquitin-protein ligase Mdm2 (Homo sapiens), …; SaOS-2 split-luciferase Mdm2/MdmX complementation;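 active = inhibition of at least 50% at 8 µM in the primary screen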
ABHD5-PLIN5 inh: ABHD5-PLIN5 interaction inhibitors, primary screen, cell lysate, split luciferase complementation, luminescence; 0.78% of 360,000 active; Split G. princeps luciferase complementation, 4 h; inhibition, % at 4 µM; Perilipin-5 (Homo sapiens) + 1-acylglycerol-3-phosphate O-acyltransferase ABHD5 (Homo …; AID 602281, 2012;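 active = inhibition above the mean inhibition across every tested compound plus 3 SD, cut at about 22% in these data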;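 also: 0% = DMSO only wells and the 100% control is not disclosed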
Target sequence (Q00G26 whole entry, looked up): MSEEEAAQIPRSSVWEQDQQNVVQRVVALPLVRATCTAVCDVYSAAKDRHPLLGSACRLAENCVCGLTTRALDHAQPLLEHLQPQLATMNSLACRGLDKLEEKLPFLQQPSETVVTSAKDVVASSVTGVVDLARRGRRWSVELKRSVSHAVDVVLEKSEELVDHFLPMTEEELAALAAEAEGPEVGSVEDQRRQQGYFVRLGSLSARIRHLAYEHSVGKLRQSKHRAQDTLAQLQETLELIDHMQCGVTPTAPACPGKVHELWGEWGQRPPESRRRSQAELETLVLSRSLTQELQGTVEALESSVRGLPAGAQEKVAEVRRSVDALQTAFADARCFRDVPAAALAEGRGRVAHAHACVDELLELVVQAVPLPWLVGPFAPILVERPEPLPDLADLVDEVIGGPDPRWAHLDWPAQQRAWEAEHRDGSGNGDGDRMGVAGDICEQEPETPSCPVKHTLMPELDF
Target sequence (Q8WTS1 whole entry, looked up): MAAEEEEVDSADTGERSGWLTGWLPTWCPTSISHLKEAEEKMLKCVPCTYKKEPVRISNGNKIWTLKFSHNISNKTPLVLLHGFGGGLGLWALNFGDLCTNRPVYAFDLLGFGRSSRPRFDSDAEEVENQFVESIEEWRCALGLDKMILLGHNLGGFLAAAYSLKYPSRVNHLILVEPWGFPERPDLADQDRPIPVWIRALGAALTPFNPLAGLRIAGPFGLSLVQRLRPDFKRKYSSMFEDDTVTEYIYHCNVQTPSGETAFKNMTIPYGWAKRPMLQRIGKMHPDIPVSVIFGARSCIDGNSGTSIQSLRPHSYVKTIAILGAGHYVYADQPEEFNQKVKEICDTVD
Granule exo inh: LAMP-1 surface exposure blockers, TALL-104 cells – cell-based, flow cytometry, MLPCN library, primary screen. TALL-104 LAMP-1 surface exposure; cells stimulated with thapsigargin and PMA. inhibition, % at 10 µM. 0.66% of 360,000 active;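 active = inhibition above about 55%, limit read from the data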
ABHD5 PLIN5 conf: ABHD5-PLIN5 interaction inhibitors, confirmation, biochemical, luminescence; shares compounds with ABHD5-PLIN5 inh; inhibition, % at 4 µM; 67% of 2,200 active; in the data active = inhibition above about 23%;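 also: 0% = DMSO vehicle wells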
HNF4 split-luc: HNF4 dimerization inhibitors, counter-screen for ABHD5-PLIN5 interaction inhibitor project, biochemical, split-luciferase complementation, luminescence | shares compounds with ABHD5-PLIN5 inh | inhibition, % at 4 µM | 77% of 2,200 active | AID 651674, 2012;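 active = mean inhibition across replicate wells exceeding the computed hit threshold, cut at about 13% in these data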;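 also: light from luciferase halves that rejoin when HNF4 fusion proteins dimerize; 0% = DMSO only wells and the 100% control is not given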
An asterisk follows results filed as active; x = no result given.

SMILES | XBP1 UPR activ | CHOP UPR activ | Mdm2 MdmX PPI | ABHD5-PLIN5 inh | Granule exo inh | ABHD5 PLIN5 conf | HNF4 split-luc
O=C(O)CCC(=O)Nc1ccc(SSc2ccc(NC(=O)CCC(=O)O)cc2)cc1 | 0 | 0 | -13 | 44* | 0 | 47* | 115*
CC(C)(C)NCC(=Cc1ccccc1)C(=O)c1ccccc1 | x | x | x | 41* | 3 | 69* | 54*
CCC(C)C1=CC(=Nc2c(C)n(C)n(-c3ccccc3)c2=O)C=C(C(C)CC)C1=O (configuration not stated) | -3 | 1 | 6 | 3 | -1 | x | x
O=C(/C=C/c1cccc2ccccc12)c1ccncc1 | x | x | x | 65* | -1 | 96* | 96*
COC(=O)C(=Cc1ccc(-c2ccsc2C(=O)OC)o1)C(=O)OC | 14 | 4 | 19 | 23* | 52 | 24* | 37*
O=C(O)C1CC(c2ccccc2)=Nc2ccccc2S1 (configuration not stated) | 4 | 7 | -55 | -5 | -9 | x | x
C/C(=N\NC(=O)c1ccc(Br)cc1)c1ccccc1 | -5 | 1 | -171 | 2 | -4 | x | x
CC(=O)C(=Cc1cccc(C#N)c1)C(=O)c1ccccc1 | x | x | x | 61* | 14 | 95* | 87*
CCOc1cccc(=O)c2c(C)n(Cc3ccco3)c(C)c12 | -3 | -1 | -4 | 24* | 1 | 29* | 55*
O=C(Nc1nnc(CC2=CCCCC2)s1)Nc1ccccc1F | 7 | 5 | 19 | x | x | x | x
CCCCn1c(=O)cc(N2CCOCC2)[nH]c1=O | -2 | 1 | 25 | 25* | -3 | 2 | 2
Cc1ccc(/C=N/N=C/c2ccc(C)cc2)cc1 | 2 | 7 | -5 | 2 | -2 | x | x
N#C/C(=C\Nc1ccc(F)c(Cl)c1)C(=O)C1CC1 | -1 | 0 | -9 | 0 | -3 | x | x
O=C(NCC(O)c1ccc([N+](=O)[O-])cc1)C(c1ccccc1)c1ccccc1 (configuration not stated) | -8 | 1 | 3 | -2 | -12 | x | x
CCOC(=O)c1c(-c2ccco2)csc1NC(=O)COC(=O)c1cnccn1 | 0 | 2 | 7 | 25* | -5 | 18 | 15*
Cn1c(=NC(=O)C2=NNC(=O)CC2)sc2ccccc21 | 3 | 1 | 21 | 2 | 0 | x | x
O=C(NCc1ccccc1)C(=O)Nc1nc(C23CC4CC(CC(C4)C2)C3)cs1 | 3 | 5 | 4 | 11 | 16 | x | x
Cc1cccn2c(=O)nc(SCC(=O)Nc3cccc4ccccc34)nc12 | 3 | 0 | 7 | 104* | 0 | 1 | 0
O=C(c1cccc(Cl)c1)N1CCN(c2ccccn2)CC1 | -1 | -2 | 2 | 2 | 4 | x | x
COC(=O)c1cc(=O)n(-c2ccc(F)cc2)c(=Nc2ccc(F)cc2)s1 | 14 | 26 | 42 | 40* | 12 | 71* | 49*
O=[N+]([O-])c1ccc(C2CC(c3ccccc3)=Nc3ccccc3S2)cc1 (configuration not stated) | -9 | -1 | 9 | 79* | 11 | 26* | 88*
CCOC(=O)N1CCN(c2cc3[nH]c(=S)[nH]c3cc2F)CC1 | 0 | 0 | 13 | -12 | 7 | x | x
COc1ccc(/C=C/C(=O)c2ccccc2)c(OC)c1 | -2 | 5 | -34 | 1 | 0 | x | x
O=C1N[C@@H](Cc2c[nH]c3ccccc23)COC(=O)[C@H](Cc2ccc(F)cc2)C/C=C\C[C@@H]1CC(=O)N(CCO)Cc1ccccc1 | 0 | 1 | 41 | 6 | 4 | x | x
Cc1cc(C)cc(N2C(=O)C=CC2=O)c1 | x | x | x | 35* | -2 | 29* | 89*
SMILES | XBP1 UPR activ | CHOP UPR activ | Mdm2 MdmX PPI | ABHD5-PLIN5 inh | Granule exo inh | ABHD5 PLIN5 conf | HNF4 split-luc
COc1ccc(C(=O)C=Cc2ccc(OCc3ccccc3)c(OC)c2)cc1OC | x | x | x | 4 | 0 | x | x
C/C(=N\OC(=O)Nc1ccc(Cl)cc1)c1ncc(C(F)(F)F)cc1N1CCOCC1 | 2 | 2 | -43 | 3 | -1 | x | x
O=C1Nc2ccccc2C1=Nc1cccc(Cl)c1 | -5 | 0 | 16 | 78* | -11 | -14 | 0
COc1cccc(NC(=O)Cc2ccccc2)c1 | 2 | 1 | -43 | 0 | -2 | x | x
COc1ccccc1N1N=C(c2ccc([N+](=O)[O-])cc2)CC1c1ccccc1 (configuration not stated) | -3 | -1 | 11 | 13 | 55 | x | x
COc1ccc(CCNC(=O)C/C(C)=N/NC(=O)C(c2ccccc2)c2ccccc2)cc1OC | -3 | 5 | -3 | -3 | 0 | x | x
CCc1cc2c(=O)c(-c3ccc4c(c3)OCCO4)coc2cc1OC(=O)c1ccco1 | 1 | 1 | -111 | -7 | 2 | x | x
O=C(/C=C/c1ccccc1O)c1ccc(Cl)cc1 | 5 | 6 | -3 | 58* | 6 | 94* | 75*
CC1CCCCN1Cc1c(O)ccc2c(=O)c(-c3nc4ccccc4s3)c(N)oc12 (configuration not stated) | -3 | -3 | 48 | 29* | 50 | 7 | 8
N#C/C(=C\c1ccc(N2CCOCC2)o1)c1ccccc1 | 1 | 2 | -276 | 76* | 63* | 37* | 101*
Cn1c(=O)cc(OCCCC(=O)NCc2ccccn2)c2ccccc21 | 0 | 0 | 17 | -1 | -4 | x | x
CCOc1ccc(C(CN2CCOCC2)C(C)=O)cc1OC (configuration not stated) | x | x | x | 34* | -2 | 12 | 57*
O=C(Nc1ccccc1)C1=C(c2ccccc2)S(=O)(=O)CCS1(=O)=O | x | x | x | 88* | 12 | 100* | 108*
Cc1ccc(NC(=O)C2CC3CCC2C3)c(Br)c1 (configuration not stated) | 2 | 3 | -37 | -4 | -9 | x | x
CC(C)C1N=C(c2ccc3c(c2)OCO3)CC(c2ccccc2O)N1 (configuration not stated) | 2 | 2 | -4 | 56* | 3 | 58* | 82*
Cc1nnc(NC(=O)CSc2nnc(Cc3ccccc3)n2-c2ccccc2)s1 | -3 | -1 | 21 | 0 | 2 | x | x
NC(=O)NC(c1ccccc1)c1cccc2ccccc12 (configuration not stated) | 0 | 1 | 15 | 2 | 4 | x | x

Assay outcomes: PubChem, several laboratories
